assay: Toxicity liver stage against HepG2, at 10uM; format: cell-based; design: test concentration 10 uM, cell line HepG2-A16-CD81EGFP; conditions: human, HepG2-A16-CD81EGFP cells; read-out: INHIBITION
Procedure, shortened: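 Uninfected HepG2-A16-CD81EGFP cells, 3 × 10^3 per well, 1536-well, plated on prespotted compound at 10 μM final, parasite-free screening media added to match infected plates; puromycin 10 μM positive, DMSO 0.5% negative; run in parallel with 48 h PbLuc assay at 37 °C, 5% CO2; viability by CellTiter-Glo luminescence, normalized to controls.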

Point of comparison: `CC1Cc2ccccc2N1Cc1occc1C(=O)O` (stereo not given), cytotoxicity at 10 µM 0.995%. Against it:
- NS(=O)(=O)c1cccnc1Nc1c(Cl)cccc1Cl — lower, -11.8%
- CC(=O)N1CCC(N2CC[C@H](c3nc4cc(C)ccc4o3)C2)CC1 — higher, 2.84%
- COCCOc1ccc(-c2noc([C@@H]3CCCN3)n2)cn1 — lower, -4.34%
- CN(C)c1ccc(-c2noc([C@@H]3CCCN3)n2)cn1 — higher, 1.73%
- Cc1ccccc1CN1C[C@@H]2OCC(=O)N(CC(N)=O)[C@@H]2C1 — lower, -4.87%
- Cc1ccc(N2C(=O)N[C@@H]3CCN(C(=O)C4CCCC4)[C@@H]3C2=O)cc1 — lower, 0.199%
- Cc1cc(Cl)ccc1-n1ncc(C(=O)NCC2COC(C)(C)O2)c1N (stereo not given) — lower, -2.25%
- O=c1n(Cc2ccccc2F)nc2ncccn12 — lower, -4.49%
- CC(=O)Nc1ccc(SCCCC(=O)NCC2CCCO2)nn1 (stereo not given) — lower, -8.67%
- Cc1nc(NC(=O)c2c3c(nn2C2CCS(=O)(=O)C2)CCC3)sc1C (stereo not given) — lower, -4.57%
- O=C(Nc1c(F)cccc1F)N1CC(c2nc(C3CC3)no2)C1 — lower, -1.65%
- CN(C)S(=O)(=O)NCC(Cc1cccc(F)c1)N1CCNC1=O (stereo not given) — lower, -3.55%
- c1coc(CN2CCC3(CC2)CC(N2CCCC2)CO3)c1 (stereo not given) — lower, -11.9%
- O=S(=O)(c1cccc(Cl)c1)N1C[C@@H]2CCN[C@@H]2C1 — lower, -0.331%
- CN(C)C(=O)N1CCN(c2ccc3ccc(C(=O)NC4CC4)cn23)CC1 — higher, 6.53%
- CN(C)C(=O)N1CC[C@@H](O)[C@@H]1Cc1ccccc1 — higher, 3.14%
- COCCN1C(=O)C2(CCC(C(=O)Nc3cccc(C)c3)CC2)N=C1C (stereo not given) — higher, 9.76%
- O=S(=O)(C1CC1)N1CCOC2(CCCN(c3ccccc3)C2)C1 (stereo not given) — lower, -4.54%
- Cc1cnc(N2C[C@@H]3CCN(CC4CC4)C(=O)[C@H]3C2)nc1 — higher, 3.47%
- O=S(=O)(C1CC1)N1CCC2(CCCN(c3ncc(F)cn3)C2)C1 (stereo not given) — higher, 11.5%
- CC(=O)N1CCC2(CC1)c1ncc(-c3ccccc3)n1CCN2C(C)=O — higher, 10.5%
- O=C(Nc1ccccc1)C1CN(C(=O)c2cccs2)CC12CCOCC2 (stereo not given) — lower, -2.13%
- COCCNc1nc(NCCc2ccccc2)nc2nccnc12 — higher, 9.97%
- O=C(NCC(O)c1cccs1)c1cccc(Cl)c1 (stereo not given) — lower, -17.8%
- Cc1cnc2n(c1=O)CC(C(=O)NC1CC1)CS2 (stereo not given) — lower, -18.3%
- Cn1cccc1C(=O)N1CCc2ncc(Cn3cccn3)n2CC1 — lower, -5.2%
- Cc1nn(C)c(C)c1NC(=O)CCn1ncc2ccc(Cl)cc21 — higher, 7.38%
- CC(C)NC(=O)c1n[nH]c(-n2cnnc2)n1 — higher, 1.08%
- Cc1nc(C)c(C(=O)N2CCc3nnc(C4CCCN4C)n3CC2)s1 (stereo not given) — lower, -4.34%
- O=C(c1ccncc1F)N1CCOC(c2cccc(O)c2)C1 (stereo not given) — lower, -4.97%
- COc1ccc(C)cc1C1(CNc2cn[nH]c(=O)c2Cl)CCOCC1 — lower, -6.65%
- COCCS(=O)(=O)NC(C)c1cccc(-n2cccn2)c1 (stereo not given) — higher, 3.36%
- CCC(NC(=O)c1ccc(OC)nn1)c1nc(C(F)(F)F)cs1 (stereo not given) — lower, -3.41%
- COCC(O)CNc1cncc(Br)c1 (stereo not given) — lower, -2.52%
- O=C(c1ccc[nH]1)N1CCN(C(c2ccccc2)C(F)(F)F)CC1 (stereo not given) — higher, 8.3%
- COc1ccc(C(=O)NC2COc3ccccc3C2)cc1OCC(=O)O (stereo not given) — lower, -2.18%
- CC(C(=O)N1CCCCC1)N1CCN(c2ncc(Cl)cn2)CC1 (stereo not given) — lower, -4.79%
- O=C(NCc1ccc(Br)cc1)C1(O)CCSCC1 — lower, -3.59%
- Clc1cccc(C(CNc2ncccn2)N2CCOCC2)c1 (stereo not given) — higher, 4.55%
- Cc1nn(C)c(C)c1C(C)NCc1ccsc1 (stereo not given) — higher, 5.42%
- O=C(c1ccc(SC(F)(F)F)cc1)N1CCOCC1c1ncon1 (stereo not given) — lower, -0.449%
- CCOC(=O)C1CCN(C(=O)CN2CCCC2c2cc(C)no2)CC1 (stereo not given) — higher, 8.32%
- CC(=O)CC(C)(C)NC(=O)CCN(C)Cc1ccc(Cl)s1 — higher, 7.35%
- Cc1noc(CN2CCN(CCO)CC2)n1 — higher, 2.17%
- O=C1CN(c2ccc(CNC(=O)c3cccnc3O)cc2F)CCN1 — higher, 5.04%
- CCc1nn(C)c(CC)c1CNC(=O)Nc1cccc([S+](C)[O-])c1 (stereo not given) — lower, -1.01%
- O=C(CCn1cncn1)Nc1ccc(F)cc1OCC1CC1 — lower, -2.58%
- CSc1ncccc1C(=O)NCC(c1ccco1)N(C)C (stereo not given) — higher, 2.57%
- Cc1ccc(NC(=O)CNc2ccn(CC(N)=O)n2)c(Cl)c1 — higher, 4.44%
- Cc1cc(NC(=O)N(C)C2CCN(c3ccccc3F)C2=O)n(C)n1 (stereo not given) — lower, -7.52%
- CSCCC(NC(N)=O)C(=O)NCc1c(C)nn(-c2ccccc2)c1C (stereo not given) — higher, 8.15%
- O=C(NCC1CCCCO1)c1ccc(-c2ccco2)[nH]c1=O (stereo not given) — lower, -3.06%
- N#Cc1c(F)cccc1NCCCOCC1CCOC1 (stereo not given) — lower, -2.64%
- CN(CC(F)(F)F)C(=O)CNC(=O)Cc1cccc(O)c1 — higher, 5.37%
- Cc1cccn2c(=O)cc(CN3CCCCC3Cn3cncn3)nc12 (stereo not given) — higher, 10.7%
- OC[C@@H]1CCCN1c1nccc(-c2c[nH]nc2-c2ccncc2)n1 — lower, -4.28%
- CN1CCC(Cc2nc(-c3cnccn3)n(Cc3ccccc3)n2)CC1 — higher, 1.21%
- COCCCN1CC2(CCN(C(=O)c3ccc(=O)n(C)c3)CC2)CC1=O — lower, -9.69%
- CCN(C)C(=O)[C@H]1C[C@@](CC(C)C)(C(=O)OC)N(C)[C@H]1c1cccnc1 — lower, 0.779%
- CN(Cc1cc(-c2ccccc2)no1)C(=O)CNS(C)(=O)=O — lower, 0.0288%
- Cc1nn(C)c(C)c1CCC(=O)N1CCN(CCn2cncn2)CC1 — higher, 2.33%
- Cc1cc(-c2cnn(C)c2)ccc1OCC(N)=O — higher, 2.74%
- OC1(CNCCc2csc(-c3ccncc3)n2)CCCNC1 (stereo not given) — lower, -13.2%
- CN(CC(O)CO)C(=O)c1coc(COc2cccc(F)c2)n1 (stereo not given) — lower, -149%
- COc1ccc2c(C)c(C(=O)NCC3CN(S(C)(=O)=O)CCO3)oc2c1 (stereo not given) — higher, 9.52%
- Cc1nc2c(c(N3CCC(O)(CN4CCCC4)CC3)n1)CCNCC2 — lower, -3.39%
- CCC(C)N(Cc1cnc(OC)nc1)Cc1ccsc1 (stereo not given) — higher, 1.71%
- CCNC(=O)[C@@H]1C[C@@H](NC(=O)c2ccc(C#N)cc2)CN1CCCSC — lower, -123%
- O=C(COc1ccccc1N1CCCC1)N1CCN[C@H]2CS(=O)(=O)C[C@H]21 — lower, -0.687%
- CCN(CCn1cccn1)Cc1nc(-c2ccc(C)o2)oc1C — lower, -4.7%
- Cc1cccc(C)c1NC(=O)NCC1CCCN(C2CCOCC2)C1 (stereo not given) — lower, -5.95%
- Cc1ccc(-c2cc(C(=O)N(C)Cc3noc4c3CCCC4)[nH]n2)s1 — lower, -1.03%
- CCOC(=O)N1CCC(NC(C)Cc2cc(C)n[nH]2)CC1 (stereo not given) — lower, -2.65%
- Cc1cc(C)n(-c2ccc(NCCNS(=O)(=O)c3ccccc3)nn2)n1 — lower, -0.771%
- COc1ccc(NC(=O)c2cc3c([nH]c2=O)CCCC3=O)c(OC)c1 — lower, -0.0455%
- Cc1ncsc1CCC(=O)NC1CCN(c2ccc(Cl)nn2)CC1 — lower, -2.5%
- CC(C)C(=O)NCC(=O)N(C)C1CCCN(C2Cc3ccccc3C2)C1 (stereo not given) — lower, -7.79%
- CCOc1ccc(-c2ccnc(CC)n2)cc1C(=O)O — lower, -11.1%
- CC(=O)N1CCN(Cc2coc(-c3cccc(F)c3)n2)CC1 — lower, -3.78%
- Cc1cc(CN(C)C2CCCN(Cc3noc(C)n3)C2)no1 (stereo not given) — higher, 1.46%
- Cc1cnn(CCNCc2ccccc2F)c1 — lower, -9.54%
- Cc1cnn(CC2CCCN2C(=O)c2ccc(OCC3CC3)nc2)c1 (stereo not given) — lower, -9.86%
- CN(CC1COc2ccccc2O1)C(=O)NCCCn1cccn1 (stereo not given) — lower, -7.27%
- Fc1cccc(-c2nc(CN3CCCC3Cn3cccn3)co2)c1 (stereo not given) — lower, -11%
- COc1cccc(CNc2cc(N3CCCC3CO)ncn2)n1 (stereo not given) — lower, -12.5%
- COc1nc(C)ccc1CNc1cc(N2CCCC2CO)ncn1 (stereo not given) — lower, -8.02%
- CCc1[nH]ncc1C(=O)N1CCCC(n2nc(C)cc2C)C1 (stereo not given) — lower, -15.6%
- NS(=O)(=O)c1cccc(CNc2nccc(C(F)(F)F)n2)c1 — lower, -11.1%
- COc1ccccc1C1(C(=O)N2CCCC(c3cc(C)[nH]n3)C2)CC1 (stereo not given) — lower, -16.7%
- CS(=O)(=O)NCC1CCCN(C(=O)c2ccco2)C1 (stereo not given) — lower, -19.3%
- COc1cccc(CN2CCCC2c2c(C)nn(C)c2C)c1 (stereo not given) — lower, -2.35%
- Cc1nnc(C2Cc3ccccc3CN2Cc2ncc(C(C)(C)C)o2)o1 (stereo not given) — higher, 10%
- COc1ccccc1CC1CCCN(CC(=O)N2CCOCC2)C1 (stereo not given) — higher, 7.87%
- CC1CCN(CCCNS(=O)(=O)c2cccc(F)c2)CC1 — lower, -12.3%
- O=C(CC1CCC2(CC1)CCN(Cc1ccncc1)CC2)N1CCCC1 — higher, 6.72%
- O=C(NCc1cncc2c1CCN(Cc1ccc(F)cc1)C2)C1CC1 — lower, -3.26%
- Cc1cccc(CN2CC[C@H]3[C@@H]2CC(=O)N3CC2CC2)n1 — lower, -4.25%
- Cn1cc(C(=O)N[C@@H]2CN(CC3CCOCC3)[C@@H]3CCCO[C@@H]32)cn1 — higher, 6.64%
- Cn1cccc1C(=O)N1CCCC2(CCN(CCN3CCCC3)C2=O)C1 (stereo not given) — lower, -10.8%
- COC(=O)CN1CC(c2nc(Cc3ccccc3)no2)C1 — lower, -22.9%
- Cc1ccc(CN2Cc3nnn(C)c3C(COCC3CC3)C2)o1 (stereo not given) — lower, -4.7%
- CC(=O)N1CCCC1c1nnn2cc(NCc3cccnc3)ccc12 (stereo not given) — higher, 17.1%
- COc1ccc(CN2C[C@H]3CCC[C@@H](CN(C)C4CC4)[C@H]3C2)cn1 — higher, 4.56%
- CS(=O)(=O)c1cccc(C(N)c2ccc(F)c(F)c2)c1 (stereo not given) — higher, 6.62%
- CCn1ncc2c1C(COCC1CC1)CN(c1ccncn1)C2 (stereo not given) — higher, 2.74%
- O=C1C[C@@H]2[C@H](CCN2Cc2ccccn2)N1Cc1ccncc1 — higher, 4.53%
- CC(C)c1ccccc1NC(=O)N1C[C@H]2CC[C@@H](C1)N(C)C2=O — lower, -3%
- O=C(c1cc(C2CCCCC2)no1)N1C[C@H]2CC(O)C[C@H]2C1 (stereo not given in full) — lower, -3.89%
- O=c1[nH]c2cn(-c3cccc(Cl)c3)c(=O)n2[nH]1 — higher, 1.35%
